Published values pooled from the literature.
Each line is one published result; the experiments were not run side by side.
Cell line: A549
Read-out: cell growth or viability

Structure (SMILES) | test | conditions | measurement | result
O=C(Nc1ccc(Cl)cc1)Nc1cccc(-c2cn(Cc3cccc(Cl)c3)nn2)c1 | CCK-8 | 50 µM, 72 h | viability | 166%
CCCCn1cnc2ccc(-c3ccc(NC(=O)NCCC)nc3)cc2c1=O | CCK-8 | 72 h | IC50 | > 10 µM
NCCC(=O)Nc1ccccc1/N=c1\cc(-c2ccc3nc(N)oc3c2)oc2ccc(O)cc12 | CCK-8 | 1 µM | inhibition | 13.9%
CCCCC(=O)Nc1ccc(-c2ccc3ncn(CCC)c(=O)c3c2)c(F)n1 | CCK-8 | 72 h | IC50 | > 10 µM
O=C(Nc1cccc(-c2cn(Cc3ccc(Br)cc3)nn2)c1)Nc1ccccc1Br | CCK-8 | 50 µM, 72 h | viability | 70.9%
CCCCCC(=O)Nc1ccc(-c2ccc3ncn(CCCC)c(=O)c3c2)cn1 | CCK-8 | 72 h | IC50 | 1.34 µM
CCCCCCCCCCCCCCCCCCOc1cccc(CC(=O)OCC[N+](CC)(CC)CC)c1 | SRB | 10 µM | inhibition | 40%
CCCCC(=O)Nc1ccc(-c2ccc3ncn(CCC)c(=O)c3c2)cc1 | CCK-8 | 72 h | IC50 | > 10 µM
NCCC(=O)Nc1ccccc1/N=c1\cc(-c2ccc3oc(N)nc3c2)oc2ccccc12 | CCK-8 | 1 µM | inhibition | 14.5%
CCCn1cnc2ccc(-c3ccc(NC(=O)CNC(C)C)nc3)cc2c1=O | CCK-8 | 72 h | IC50 | > 10 µM
O=C(Nc1ccc(Cl)cc1)Nc1cccc(-c2cn(Cc3ccc(Cl)cc3)nn2)c1 | CCK-8 | 50 µM, 72 h | viability | 101%
COc1ccc(NC(=O)NCc2cn(Cc3ccc(C)cc3)nn2)cc1 | CCK-8 | 20 µM, 72 h | viability | 70.4%
O=C(NCc1cn(Cc2ccc(Br)cc2)nn1)Nc1ccc(Cl)cc1 | CCK-8 | 50 µM, 72 h | viability | 97%
CCCCCCCCCCCCCCCCCCOc1cccc(CC(=O)OCC[N+](C)(C)C)c1 | SRB | 10 µM | inhibition | 8.12%
O=C(Nc1ccc(Cl)cc1)Nc1ccc(-c2cn(Cc3cccc(Cl)c3)nn2)cc1 | CCK-8 | 50 µM, 72 h | viability | 73.2%
COc1ccc(NC(=O)Nc2ccc(-c3cn(Cc4cccc(Cl)c4)nn3)cc2)cc1 | CCK-8 | 20 µM, 72 h | viability | 102%
Cc1cc(=O)oc2cc(OCCCCSC#N)ccc12 | SRB |  | GI50 | 5 µM
CCC(=O)NCc1ccc(-c2cnc(C3CN(C(=O)c4cnc(NC(=O)[C@@H]5CC(C)(C)CN5)s4)C3)s2)c2ccccc12 |  | 14 days | GI50 | > 3 µM
CCCCC(=O)Nc1ccc(-c2cnc3ncn(CCC)c(=O)c3c2)cn1 | CCK-8 | 72 h | IC50 | > 10 µM
COc1ccc(NC(=O)Nc2ccc(-c3cn(Cc4ccc(C)cc4)nn3)cc2)cc1 | CCK-8 | 20 µM, 72 h | viability | 67.9%
CCCC(=O)Nc1nc2cc(-c3ccc4ncn(Cc5ccccc5)c(=O)c4c3)ccc2s1 | MTT | 72 h | IC50 | 7.87 µM
CCCCCCCCCCCCCCCCCCOc1ccccc1CC(=O)OCC[N+]1(C)CCCC1 | SRB | 10 µM | inhibition | 77%

Structure (SMILES) | test | conditions | measurement | result
O=C(Nc1ccccc1/N=c1\cc(-c2ccc3c(c2)OCO3)oc2ccccc12)N1CCOCC1 | CCK-8 | 1 µM | inhibition | 13.8%
O=C(Nc1ccc(Cl)cc1)Nc1ccc(-c2cn(Cc3ccc(Cl)cc3)nn2)cc1 | CCK-8 | 20 µM, 72 h | viability | 73.2%
NCCCCC(=O)Nc1ccccc1/N=c1\cc(-c2ccc3c(c2)OCO3)oc2ccccc12 | CCK-8 | 1 µM | inhibition | 3.56%
COc1ccc(NC(=O)Nc2cccc(-c3cn(Cc4ccc(Cl)cc4)nn3)c2)cc1 | CCK-8 | 20 µM, 72 h | viability | 147%
O=C(NCc1cn(Cc2ccc(Cl)cc2)nn1)Nc1ccccc1Br | CCK-8 | 50 µM, 72 h | viability | 86.1%
CCCCCCCCCCCCCCCCCCOc1ccccc1CC(=O)OCC[N+]1(C)CCCCC1 | SRB | 10 µM | inhibition | 57.8%
COc1ccc(NC(=O)NCc2cn(Cc3ccc(Br)cc3)nn2)cc1 | CCK-8 | 20 µM, 72 h | viability | 102%
CCCCC(=O)Nc1ccc(-c2ccc3ncn(CC4CCC4)c(=O)c3c2)cn1 | CCK-8 | 72 h | IC50 | 0.32 µM
NCCCC(=O)Nc1ccccc1/N=c1\cc(-c2ccc3c(c2)OCO3)oc2ccccc12 | CCK-8 | 1 µM | inhibition | -0.2%
COc1ccc(NC(=O)Nc2ccc(-c3cn(Cc4ccc(Cl)cc4)nn3)cc2)cc1 | CCK-8 | 50 µM, 72 h | viability | 98.3%
O=C(Nc1cccc(F)c1)Nc1nc2cc(-c3ccc4ncn(Cc5ccccc5)c(=O)c4c3)ccc2s1 | MTT | 72 h | IC50 | 3.49 µM
CCCCCCCCCCCCCCCCCCOCC(COP(=O)([O-])OCC[N+](C)(C)C)OC (stereo not shown) | SRB | 10 µM | inhibition | 2.5%
CCCCC(=O)Nc1ccc(-c2ccc3ncn(CCC(C)C)c(=O)c3c2)cn1 | CCK-8 | 72 h | IC50 | 0.45 µM
COc1ccc2oc(-c3ccc4nc(N)oc4c3)c/c(=N\c3ccccc3NC(=O)CCN)c2c1 | CCK-8 | 1 µM | inhibition | 39.1%
CCCCCCCCCCCCCCCCCCOc1cccc(CC(=O)OCC[N+]2(C)CCCC2)c1 | SRB | 10 µM | inhibition | 13.9%
O=C(NCc1cn(Cc2ccc(Br)cc2)nn1)Nc1ccccc1Br | CCK-8 | 20 µM, 72 h | viability | 88.8%
COCCC(=O)Nc1ccccc1/N=c1\cc(-c2ccc3nc(N)oc3c2)oc2ccccc12 | CCK-8 | 1 µM | inhibition | -0.65%
COc1ccc(NC(=O)Nc2cccc(-c3cn(Cc4ccc(Br)cc4)nn3)c2)cc1 | CCK-8 | 50 µM, 72 h | viability | 271%
COc1cccc(NC(=O)Nc2nc3cc(-c4ccc5ncn(Cc6ccccc6)c(=O)c5c4)ccc3s2)c1 | MTT | 72 h | IC50 | 3.39 µM
COc1ccc(NC(=O)Nc2cccc(-c3cn(Cc4cccc(Cl)c4)nn3)c2)cc1 | CCK-8 | 50 µM, 72 h | viability | 237%
C[C@H](N)C(=O)Nc1ccccc1/N=c1\cc(-c2ccc3c(c2)OCO3)oc2ccccc12 | CCK-8 | 1 µM | inhibition | -2.13%
